In ChEMBL document CHEMBL2380244, “Optimized chemical probes for REV-ERBα” (J Med Chem, 2013):
Activity calls are given as the source filed them. The rule behind the calls is not given here.

Tests used:
[1] = target: T1, Nuclear receptor subfamily 1 group D member 1 (Homo sapiens, UniProt P20393); test: Agonist activity at biotinylated REV-ERBalpha (unknown origin) assessed as increase in biotinylated NCOR peptide recruitment after 1 hr by FRET assay
T1 sequence (P20393 whole entry): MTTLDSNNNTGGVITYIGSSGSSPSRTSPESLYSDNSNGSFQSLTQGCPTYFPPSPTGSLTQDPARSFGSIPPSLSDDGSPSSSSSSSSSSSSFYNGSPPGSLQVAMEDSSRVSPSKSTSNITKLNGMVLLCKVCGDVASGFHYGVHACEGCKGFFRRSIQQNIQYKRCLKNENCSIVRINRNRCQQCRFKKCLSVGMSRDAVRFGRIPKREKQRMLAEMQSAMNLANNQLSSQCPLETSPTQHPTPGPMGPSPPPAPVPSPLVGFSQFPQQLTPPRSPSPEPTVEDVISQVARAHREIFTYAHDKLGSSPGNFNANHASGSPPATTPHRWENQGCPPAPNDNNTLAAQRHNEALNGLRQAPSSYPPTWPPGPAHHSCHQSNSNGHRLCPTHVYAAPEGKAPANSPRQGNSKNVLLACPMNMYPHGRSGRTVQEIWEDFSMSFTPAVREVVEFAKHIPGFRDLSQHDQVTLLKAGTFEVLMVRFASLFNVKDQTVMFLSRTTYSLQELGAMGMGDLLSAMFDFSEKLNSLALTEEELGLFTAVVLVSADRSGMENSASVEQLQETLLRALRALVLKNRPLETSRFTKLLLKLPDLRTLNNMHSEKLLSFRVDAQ
Outline: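 TR-FRET: 20 nM biotinylated REV-ERBα pre-complexed with 10 nM APC-streptavidin, excess biotin added, then mixed with 20 nM biotinylated NCOR1 on 10 nM Eu-streptavidin. MOPS pH 7.5 buffer with NaF, CHAPS, BSA and 10 mM DTT. Added to compound (serial DMSO dilutions of 10 mM stocks), 1 h at RT, Eu/APC read. Data normalized to basal and minimal HTRF, fitted to a 4-parameter logistic.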

[2] = target: T2, Oxysterols receptor LXR-alpha (Homo sapiens, UniProt Q13133); test: Binding affinity to LXRalpha (unknown origin) by radioligand displacement assay
T2 sequence (Q13133 whole entry): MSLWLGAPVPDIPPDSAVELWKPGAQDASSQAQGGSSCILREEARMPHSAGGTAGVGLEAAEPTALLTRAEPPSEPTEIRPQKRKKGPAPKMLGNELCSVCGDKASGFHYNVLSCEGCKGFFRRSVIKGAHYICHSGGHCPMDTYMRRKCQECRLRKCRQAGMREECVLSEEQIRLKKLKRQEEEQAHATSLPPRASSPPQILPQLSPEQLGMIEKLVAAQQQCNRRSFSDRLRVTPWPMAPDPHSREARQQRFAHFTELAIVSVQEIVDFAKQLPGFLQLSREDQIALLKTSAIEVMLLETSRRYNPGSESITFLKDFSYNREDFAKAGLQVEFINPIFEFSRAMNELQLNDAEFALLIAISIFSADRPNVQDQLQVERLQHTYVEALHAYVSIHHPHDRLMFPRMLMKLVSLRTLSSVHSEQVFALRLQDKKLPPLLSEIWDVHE

[3] = target: T3, Nuclear receptor subfamily 1 group D member 1 (Homo sapiens) (UniProt P20393); test: Agonist activity at REV-ERBalpha in human U2OS cells assessed as suppression of BMAL1 expression at 20 uM after 40 hrs by luciferase reporter gene assay relative to DMSO-treated control; assay type: cell-based
T3 sequence (whole entry): T1 sequence (P20393 whole entry)
Outline: (§1)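 U2OS cells stably carrying a mouse Bmal1-promoter luciferase reporter (hygromycin-selected clone) seeded at confluence in 384-well format. Rhythms synchronized by media change and checked over 48 h. Compound added, then bioluminescence recorded in real time every 20 min for 72 h in a temperature-controlled luminometer. Cells then washed and recovery oscillations in full growth medium monitored as a toxicity counter-screen.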

[4] = organism: Homo sapiens; test: Selectivity ratio of IC50 for LXRalpha (unknown origin) to EC50 for biotinylated REV-ERBalpha (unknown origin)
[5] = target: T3, Nuclear receptor subfamily 1 group D member 1 (Homo sapiens); test: Agonist activity at REV-ERBalpha in human U2OS cells assessed as delay of peak of second cycle at 20 uM by luciferase reporter gene assay relative to DMSO-treated control; assay type: cell-based; outline: as §1
[6] = test system: THP-1; test: Cytotoxicity against human THP1 cells assessed as cell viability measured ATP level at 10 uM after 6 hrs by celltiter-glo assay; assay type: cell-based; conditions: thp-1, 6 h
Outline: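 THP-1 cells incubated six hours with compound. CellTiter-Glo added for 15 min, then luminescence read.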

[7] = target: T4, Oxysterols receptor LXR-alpha (Homo sapiens) (UniProt Q13133); test: Agonist activity at LXRalpha in human THP1 cells assessed as effect on LPS-stimulated ABCA1 mRNA expression at 1 uM after 6 hrs by RT-qPCR analysis; assay type: cell-based; conditions: THP-1
T4 sequence (whole entry): T2 sequence (Q13133 whole entry)
Outline: (§2)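 THP-1 cells (RPMI1640 + 10% FBS, kept at 3×10^5–8×10^5 cells/mL) stimulated with LPS 10 mcg/mL with DMSO or compound at 1 μM, in triplicate. After six hours the cells were lysed and transcripts quantified by RT-qPCR against TATA box binding protein as housekeeping gene. Groups compared by one-way ANOVA with post-hoc Dunnett's.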

[8] = target: T3, Nuclear receptor subfamily 1 group D member 1 (Homo sapiens); test: Agonist activity at REV-ERBalpha in human THP1 cells assessed as downregulation of LPS-stimulated IL-6 mRNA expression at 1 uM after 6 hrs by RT-qPCR analysis; assay type: cell-based; conditions: THP-1; outline: as §2
[9] = target: T3, Nuclear receptor subfamily 1 group D member 1 (Homo sapiens); test: Agonist activity at REV-ERBalpha in human U2OS cells assessed as suppression of BMAL1 oscillation measured for 72 hrs by luciferase reporter gene assay; assay type: cell-based; outline: as §1
[10] = target: T3, Nuclear receptor subfamily 1 group D member 1 (Homo sapiens); test: Agonist activity at biotinylated REV-ERBalpha (unknown origin) assessed as biotinylated PGC1-beta peptide recruitment after 20 mins by Greiner assay
Outline: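 Biotinylated peptides (final 20 nM) with Eu-W1024 streptavidin (final 20 nM), 20 min RT. Biotinylated REV-ERBα (20 nM) with APC-streptavidin (10 nM), 20 min RT, then 20-fold excess biotin, 15 min RT. Receptor solution added to peptide plates, Eu/APC TR-FRET read. Four wells per peptide averaged, with standard deviation.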

| Structure (SMILES) | EC50 [1] [µM] | IC50 [2] [µM] | Activity [3] [%] | Ratio IC50/EC50 [4] | TIME [5] [h] | Activity [6] | Activity [7] | Activity [8] | Activity [9] | Activity [10] |
| --- | --- | --- | --- | --- | --- | --- | --- | --- | --- | --- |
| N#Cc1ccc(CN(Cc2ccc(F)cc2)Cc2cccnc2)s1 | 0.2 |  |  |  |  |  |  |  |  |  |
| Clc1ccc(CN(Cc2cccnc2)Cc2cc3ccccc3s2)cc1 | 0.4 | 40 | 24 | 100 | 0 |  |  |  |  |  |
| O=[N+]([O-])c1ccc(CN(Cc2ccc(F)cc2)Cc2cccnc2)s1 | 0.16 | 40 | 14 | 250 | 0 | Non-toxic | inactive | Active |  |  |
| Cc1ccccc1CN(Cc1cccnc1)Cc1ccc([N+](=O)[O-])s1 | 0.2 | 32 | 37 | 160 | 0 |  |  |  |  |  |
| N#Cc1ccc(CN(Cc2cccnc2)Cc2ccccc2F)s1 | > 50 | 32 | 6 |  | 0 |  |  |  |  |  |
| O=[N+]([O-])c1ccc(CN(Cc2ccc(Cl)cc2)Cc2ccccc2F)s1 | 0.063 | 20 | 38 | 320 | 0 |  |  |  |  |  |
| COc1cccc(CN(Cc2cccnc2)Cc2ccc([N+](=O)[O-])s2)c1 | 0.4 | 10 | 42 | 25 | 0.5 |  |  |  |  |  |
| N#Cc1ccc(CN(Cc2cccnc2)Cc2cc(F)ccc2F)s1 | 0.63 | 6.3 | 27 | 10 | 0 |  |  |  |  |  |
| COc1ccc(CN(Cc2cccnc2)Cc2ccc(C#N)s2)cc1 | 0.63 | > 100 |  | > 160 |  |  |  |  |  |  |
| Clc1ccc(CN(Cc2cccnc2)Cc2sccc2-n2cccc2)cc1 | 0.63 | 40 | 30 | 63 | 0 |  |  |  |  |  |
| CC(C)CCN(Cc1ccc(Cl)cc1)Cc1ccc([N+](=O)[O-])s1 | 0.16 | 16 | 21 | 100 | 0 |  |  |  |  |  |
| Clc1ccc(CN(Cc2cccnc2)Cc2ncc[nH]2)cc1 | > 50 | > 100 |  |  |  |  |  |  |  |  |
| N#Cc1ccc(CN(Cc2ccc(Cl)cc2)Cc2cccnc2)s1 | 0.2 | 20 | 23 |  | 0 | Non-toxic | inactive | Active |  |  |
| Cc1sc(CN(Cc2ccc(Cl)cc2)Cc2cccnc2)cc1Br | 0.25 | 32 | 16 | 130 | 0 |  |  |  |  |  |
| Cc1cc(Cl)ccc1CN(Cc1ccc(Cl)cc1)Cc1ccc([N+](=O)[O-])s1 | 0.05 | 63 | 21 | 1260 | 0 | Non-toxic | inactive | Active | Dose-dependent effect |  |
| O=[N+]([O-])c1ccc(CN(Cc2ccccc2)Cc2ccc(Cl)cc2)s1 | 0.1 | > 100 |  | > 1000 |  |  |  |  |  |  |
| O=[N+]([O-])c1ccc(CN(Cc2cccnc2)Cc2cccc(C(F)(F)F)c2)s1 | 0.4 | 16 |  | 40 |  |  |  |  |  |  |
| CCOC(=O)N1CCC(CN(Cc2ccc(Cl)cc2)Cc2ccc([N+](=O)[O-])s2)C1 (stereo not drawn) |  |  | 14 |  | 1.3 |  |  |  |  | Dose-dependent effect |
| COc1ccc(CN(Cc2cccnc2)Cc2ccc([N+](=O)[O-])s2)cc1 | 0.2 | 32 |  | 160 |  |  |  |  |  |  |
| O=[N+]([O-])c1ccc(CN(Cc2ccc(Cl)cc2)Cc2cccnc2)s1 | 0.16 | 13 |  | 79 |  |  |  |  |  |  |
| Cc1ccc(CN(Cc2cccnc2)Cc2ccc([N+](=O)[O-])s2)cc1 | 0.16 | 40 | 23 | 250 | 0 |  |  |  |  |  |
| Cc1cccc(CN(Cc2cccnc2)Cc2ccc([N+](=O)[O-])s2)c1 | 0.2 | 25 | 41 | 130 | 0.8 |  |  |  |  |  |
| CCCCCNC(=O)N1CCC(CN(Cc2ccc(Cl)cc2)Cc2ccc([N+](=O)[O-])s2)C1 (stereo not drawn) [SR9011] | > 50 |  | 20 |  | 1.3 |  |  |  |  | Dose-dependent effect |
| Clc1ccc(CN(Cc2cccnc2)Cc2nccs2)cc1 | > 50 | 50 |  |  |  |  |  |  |  |  |
| N#Cc1ccc(CN(Cc2cccnc2)Cc2ccc(F)c(F)c2)s1 | 0.2 | 16 | 37 | 79 | 0 | Non-toxic | inactive | Active |  |  |
